The data set can be described thus: Toxicity liver stage against HepG2, at 10uM. The settings on record: human, HepG2-A16-CD81EGFP cells; read-out: INHIBITION
More on the design: test concentration 10 uM, cell line HepG2-A16-CD81EGFP. Format: cell-based. The gist of the method:
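Uninfected HepG2-A16-CD81EGFP cells, 3 × 10^3 per well, 1536-well, plated on prespotted compound at 10 μM final, parasite-free screening media added to match infected plates; puromycin 10 μM positive, DMSO 0.5% negative; run in parallel with 48 h PbLuc assay at 37 °C, 5% CO2; viability by CellTiter-Glo luminescence, normalized to controls.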

Take `CN(C)C(=O)COC[C@@H]1CC[C@H]2[C@H](CCN2c2ccccn2)O1`: the cytotoxicity at 10 µM turned out to be 10%.

Regarding `CC(C)c1nn(C)c(N(C)C)c1CNCc1ccc2c(c1)OCO2`, the cytotoxicity at 10 µM was -5.58%.

For `COc1cc(C(=O)N2CCC3(CC2)Nc2ccccc2NC3=O)ccn1`, the cytotoxicity at 10 µM was determined as 0.701%.

With `CC(C)(C)c1coc([C@@H]2COCCN2Cc2ccccc2)n1`, the cytotoxicity at 10 µM was 2.72%.

As to `CN1CCN(Cc2nnc(C3CCN(C4CCCCC4)CC3)n2C)CC1`, the cytotoxicity at 10 µM was 3.18%.

As to `CC1COCCN1C(=O)c1ccc(=O)n(CCOc2ccccc2)n1` (configuration not stated), the cytotoxicity at 10 µM is -13.5%.

Consider `NC(=O)CN(C(=O)Cc1ccc(C(F)(F)F)cc1)C1CCCC1`, for which the cytotoxicity at 10 µM was -3.41%.

Consider `O=C(Cn1ccnc1)N1CCC(n2cc(-c3cccc(Cl)c3)nn2)CC1`, for which the cytotoxicity at 10 µM is -23.4%.

Consider `CNC(=O)c1n[nH]c2c1C(c1cccc3nsnc13)CC(=O)N2` (configuration not stated), for which the cytotoxicity at 10 µM is -13%.

`COc1cc(-c2nccn2CCn2cccn2)cc2c1OCO2`: the cytotoxicity at 10 µM is -3.81%.

For the molecule `CCC(CC)C(CNC(=O)Nc1ccc(OC)cc1)N1CCOCC1` (configuration not stated), the cytotoxicity at 10 µM was -2.86%.

Take `Cc1nc(N2C[C@H]3CC[C@@H](C2)N3)nc2cc(S(C)(=O)=O)ccc12`: the cytotoxicity at 10 µM is -7.71%.

For the molecule `O=C(Nc1cnn(CC(=O)N2CCCCO2)c1)c1ccsc1`, the cytotoxicity at 10 µM is -1.23%.

For the molecule `O=C(NC1CCN(c2nccs2)CC1)c1cccs1`, the cytotoxicity at 10 µM was found to be 4.17%.

As for `OC(COc1ccccc1)CN1CCN(c2nccs2)CC1` (configuration not stated), the cytotoxicity at 10 µM came to 13.1%.

Turning to `CS(=O)(=O)CCC(=O)Nc1ccsc1`, the cytotoxicity at 10 µM was -3.39%.

In the case of `COc1ccc(C(=O)NCc2ccco2)nn1`, the cytotoxicity at 10 µM is -2.14%.

On to `O=C(c1cccnc1)N1CCCC1c1nc(O)cc(-c2ccccn2)n1` (configuration not stated), for which the cytotoxicity at 10 µM is -5.91%.

Consider `CCN(CC)C(=O)Cn1c(=O)n(Cc2ccco2)c2ncccc21`, for which the cytotoxicity at 10 µM was -6.77%.

For the molecule `Cn1cc(CN2CC[C@H]3O[C@H](C(=O)NC4CC4)CC[C@H]32)c2ccccc21`, the cytotoxicity at 10 µM was found to be 8.82%.

Take `CC(C)Cc1cc(CNC(=O)c2cccc3c2OCC3)no1`: the cytotoxicity at 10 µM is -47.9%.

As to `O=C(NC1(c2nnn(CC3CC3)n2)CCCC1)c1ccccc1`, the cytotoxicity at 10 µM was determined as 6.48%.

As for `O=C(CCNc1ncccn1)Nc1cc(C(F)(F)F)c[nH]c1=O`, the cytotoxicity at 10 µM was -6.45%.

On to `c1ccc(-c2nnc3ccc(N4CCC5(CCOC5)C4)nn23)cc1` (configuration not stated), for which the cytotoxicity at 10 µM turned out to be 7.12%.

Regarding `CN(Cc1ccc(Cl)s1)C(=O)NCc1nnc2n1CCC2`, the cytotoxicity at 10 µM is -5.36%.

On to `O=C1COC2(CCN(Cc3cccnc3)CC2)CN1`, for which the cytotoxicity at 10 µM was found to be 2.78%.

In the case of `Cc1nc(N2CCCC(N3CCCC3)C2)c2cnn(C)c2n1` (configuration not stated), the cytotoxicity at 10 µM is -4.07%.

As to `COCC(O)CNC(=O)c1coc(COc2cccc(F)c2)n1` (configuration not stated), the cytotoxicity at 10 µM was -139%.

Take `CC(=O)Cc1c(C)nn(-c2cncc(C(N)=O)c2)c1C`: the cytotoxicity at 10 µM is -17.5%.

With `COC(=O)N1CCCCC1C(=O)N1CCC(c2ccncc2)CC1` (configuration not stated), the cytotoxicity at 10 µM amounted to 11.7%.

Turning to `CN1CCN(C2CCN(C(=O)CCC3CCCC3)CC2)CC1`, the cytotoxicity at 10 µM stood at 6.35%.

As for `Cc1noc(C)c1CN1CCO[C@H]2[C@H](Oc3ncccc3F)CC[C@@H]21`, the cytotoxicity at 10 µM came out at 2.93%.

Regarding `O=C(c1ccc2[nH]ccc2c1)N1Cc2nc(CN3CCCCC3)oc2C1`, the cytotoxicity at 10 µM was found to be 9.58%.

Take `CN1CCc2nnc(C3CCCN3S(=O)(=O)c3ccc(F)cc3)n2CC1` (configuration not stated): the cytotoxicity at 10 µM is -0.594%.

Turning to `CC(C)Oc1ncnc2c1CCN(Cc1ccc(F)cc1)CC2`, the cytotoxicity at 10 µM was 5.68%.

For the molecule `CCn1c(CN(C)C)nnc1C1CCN(Cc2ccccc2)CC1`, the cytotoxicity at 10 µM is -11.6%.

For the molecule `CC(C)c1nccn1-c1cccc(C2CCN(C)CC2)n1`, the cytotoxicity at 10 µM is 0.307%.

Take `N#Cc1c(Cl)nsc1NCc1ccc(N2CCC(CO)CC2)cc1`: the cytotoxicity at 10 µM was -4.73%.

For the molecule `OC1(CNCCc2nc3c(s2)CCCC3)CNCCOC1` (configuration not stated), the cytotoxicity at 10 µM came to 17.4%.

For `Cc1cc(C)n(-c2ccc(N3CCC(O)CC3)nc2)n1`, the cytotoxicity at 10 µM was -5.08%.

Take `Cc1cnn(CC2CCCN2C(=O)CCc2c(C)noc2Cl)c1` (configuration not stated): the cytotoxicity at 10 µM is -8.31%.

With `CCc1nc(Cn2nc(COC)oc2=O)cs1`, the cytotoxicity at 10 µM was -43.4%.

`CN(C)CCOCc1nnc2n1CCN(Cc1ccco1)CC2`: the cytotoxicity at 10 µM came to 2.19%.

For `Cc1nc2ccccc2nc1CN1CCOC(Cn2cccn2)C1` (configuration not stated), the cytotoxicity at 10 µM stood at 1.1%.

As to `COC(=O)c1ccc(F)c(Cn2nc(C)cc2C)c1`, the cytotoxicity at 10 µM was found to be 4.11%.

With `CCC(=O)N1CCCC(c2cc(Nc3ncccn3)nc(C)n2)C1` (configuration not stated), the cytotoxicity at 10 µM was -3.48%.

On to `COCCOCC(=O)NCCCOC1CCCc2ccccc21` (configuration not stated), for which the cytotoxicity at 10 µM was found to be 4.15%.

Regarding `Cc1noc(C2CCCN2C(=O)C2CCC2)n1` (configuration not stated), the cytotoxicity at 10 µM is -12.4%.

On to `Cc1ccc(NC(=O)[C@H]2C[C@H](C(=O)O)CN(CC(C)C)C2)cn1`, for which the cytotoxicity at 10 µM turned out to be 9.9%.

Regarding `CC(C)NC(=O)N1CCC2(CC(=O)N(c3cccc(C#N)c3)C2)C1` (configuration not stated), the cytotoxicity at 10 µM turned out to be 5.66%.

`COc1cc(F)ccc1-c1ncccc1NC(=O)C(C)C`: the cytotoxicity at 10 µM was 1.23%.

As for `CCc1ccccc1OC1CN(CC2CCOC2)C1` (configuration not stated), the cytotoxicity at 10 µM is -25.2%.

For `Cc1cccc(CN(Cn2nc(C)c3c(C)onc3c2=O)C2CC2)c1`, the cytotoxicity at 10 µM amounted to 1.33%.

Turning to `CC(N)Cc1ccccc1Sc1ccccc1` (configuration not stated), the cytotoxicity at 10 µM is 5.41%.

Turning to `COC(=O)NCC(=O)NC(c1ccc(Cl)cc1)C(F)(F)F` (configuration not stated), the cytotoxicity at 10 µM was determined as 9.09%.

For `CC(c1ccccc1)N(C)C(=O)Cn1cc(NC(=O)C(C)(C)C)cn1` (configuration not stated), the cytotoxicity at 10 µM stood at 4%.

With `CSCCC(C)(O)CNC(=O)c1ccsc1` (configuration not stated), the cytotoxicity at 10 µM was -4.57%.

For the molecule `O=C(c1cc(-c2cccs2)cs1)N1CCSCC1`, the cytotoxicity at 10 µM worked out at 10.4%.

For `Cc1noc([C@@]23CCO[C@@H]2CCN(C(=O)c2c(C)noc2C)C3)n1`, the cytotoxicity at 10 µM is 8.4%.

In the case of `Cc1cc(C2CCCN(S(=O)(=O)c3cn(C)cn3)C2)ccn1` (configuration not stated), the cytotoxicity at 10 µM stood at 3.42%.

Consider `c1ccc(CCN2CCc3c(ncn3C3CC3)C2)nc1`, for which the cytotoxicity at 10 µM is -1.43%.

Take `CCc1n[nH]c(C2CN(C(=O)c3csnn3)CCO2)n1` (configuration not stated): the cytotoxicity at 10 µM was -2.5%.

As to `CN1CCCN(c2nccc(-c3cncnc3C3CCCCC3)n2)CC1`, the cytotoxicity at 10 µM was -6.25%.

Take `CN(C)c1ccccc1C(=O)N1C[C@@H](CN2CCCCC2)[C@@H](CO)C1`: the cytotoxicity at 10 µM is -12.1%.

In the case of `CCOc1ccc(NC(=O)c2ccc(C#N)cc2C)cc1CO`, the cytotoxicity at 10 µM was -4.12%.

Turning to `COc1cccc(Cn2ncnc2CNC(C)=O)c1`, the cytotoxicity at 10 µM came to 0.15%.

As to `O=C1CC2(CCN(Cc3ccoc3)CC2)CN1Cc1cc(F)cc(F)c1`, the cytotoxicity at 10 µM is 12.2%.

As for `COc1ccc(CN2C[C@H]3C[C@H](CN(C)C)O[C@H]3C2)cc1`, the cytotoxicity at 10 µM was -7.4%.

As to `Cc1ncnc(NC(CC(C)(C)C)c2cccnc2)c1C` (configuration not stated), the cytotoxicity at 10 µM came to 1.65%.

For the molecule `FC(F)(F)Cn1cc(NCc2cscn2)cn1`, the cytotoxicity at 10 µM was -8.51%.

For the molecule `CCCN1CCN(CC(O)c2ccc(OC(F)(F)F)cc2)CC1` (configuration not stated), the cytotoxicity at 10 µM was -20.5%.

Consider `O=C1CN(Cc2nnc(-c3ccc(Cl)cc3)o2)CCN1`, for which the cytotoxicity at 10 µM is -0.238%.

With `NC(=O)C1=NC2=NS(=O)(=O)c3ccccc3N2N1Cc1ccccc1Cl`, the cytotoxicity at 10 µM is -10.9%.

For `COc1cc2c(cc1OC)S(=O)(=O)N(Cc1cnn(C)c1)C2=O`, the cytotoxicity at 10 µM is 12.6%.

For `Cc1cc(C)n(C2CCCN(C(=O)c3c[nH]c(=O)c(Cl)c3)C2)n1` (configuration not stated), the cytotoxicity at 10 µM was -5.03%.

Turning to `Cc1noc(C2CCCN(C(=O)c3cc(-c4ccccc4)on3)C2)n1` (configuration not stated), the cytotoxicity at 10 µM is -7.14%.

In the case of `O=C(C1CC=CC1)N1CCC2(CC1)CNCCO2`, the cytotoxicity at 10 µM amounted to 1.46%.

Consider `c1cncc(-c2nnc([C@H]3CCN(CC4CC4)C3)o2)c1`, for which the cytotoxicity at 10 µM came out at 9.06%.

As for `O=C(CCOc1ccccc1F)NC1CCCN(c2ccccn2)C1` (configuration not stated), the cytotoxicity at 10 µM was -5.67%.

For the molecule `COc1ccc2ncn(Cc3ncc[nH]3)c(=O)c2c1`, the cytotoxicity at 10 µM was -11%.

As to `O=C(Cn1cccnc1=O)NCC1Cc2ccccc2O1` (configuration not stated), the cytotoxicity at 10 µM was -4.62%.

With `CN1CCN2CCN(C(=O)c3cnn4cc(CCO)cnc34)CC2C1` (configuration not stated), the cytotoxicity at 10 µM was 7.04%.

For the molecule `CCCNC(=O)N1CCC(Oc2cc(C)ccc2F)(C(=O)O)CC1`, the cytotoxicity at 10 µM is -23.8%.

`O=C(Nc1ccccc1N1CCOC1=O)N1CCc2sccc2C1`: the cytotoxicity at 10 µM is -5.55%.

As to `COc1coc(CN2CCCC(CCc3c(F)cccc3F)C2)cc1=O` (configuration not stated), the cytotoxicity at 10 µM is 1.18%.

Take `O=C(O)c1cncc(Cc2ccc(F)cc2)c1`: the cytotoxicity at 10 µM amounted to 2.39%.

Regarding `COCCN1CCN(Cc2ccc3nsnc3c2)[C@H]2CS(=O)(=O)C[C@H]21`, the cytotoxicity at 10 µM is -5.94%.

As to `CNc1nccnc1C1CN(Cc2ccc(OCC(=O)O)cc2)CCO1` (configuration not stated), the cytotoxicity at 10 µM was -5.73%.

Consider `O=C(c1ccc2ccccc2n1)N1CCC2(CCN2c2ncccn2)C1` (configuration not stated), for which the cytotoxicity at 10 µM is -114%.

In the case of `Cc1cc(C(=O)NCc2ccc(N3CCCC(C(N)=O)C3)cc2)[nH]n1` (configuration not stated), the cytotoxicity at 10 µM is 4.23%.

As for `c1ccc2[nH]c(C3CCN(Cc4nnc(C5CC5)o4)CC3)cc2c1`, the cytotoxicity at 10 µM is 3.65%.

As for `Cc1ccc(C2(O)CCN(C(=O)c3ccc(S(N)(=O)=O)cc3)CC2)nc1`, the cytotoxicity at 10 µM is -2.13%.

For `CN(Cc1ccsc1)C(=O)c1nc(N2CCCC2)ncc1Cl`, the cytotoxicity at 10 µM is -45.5%.

As for `Cc1n[nH]c(C2CN(C(=O)c3ccnc(C4CC4)n3)CCO2)n1` (configuration not stated), the cytotoxicity at 10 µM worked out at 1.85%.

As to `CC(C(=O)NCCN1CCCCCC1)n1cncn1` (configuration not stated), the cytotoxicity at 10 µM is -1.4%.

Consider `Cc1cc(=O)[nH]cc1C(=O)N1Cc2ccccc2N(C)CC1C` (configuration not stated), for which the cytotoxicity at 10 µM was 0.305%.

`CC(C)N1CCCC(CNC(=O)CN(C)S(=O)(=O)c2ccccc2)C1` (configuration not stated): the cytotoxicity at 10 µM was -3.88%.
